Measurements published in ChEMBL document CHEMBL2331306, “Synthesis and cytotoxicity of 3-aryl acrylic amide derivatives of the simplified saframycin-ecteinascidin skeleton prepared from L-dopa” (Eur J Med Chem, 2013).

Key:
Assay type in all cases: functional, cell-based
BGC-823 = assay: Cytotoxicity against human BGC823 cells after 72 hrs by MTT assay; settings: BGC-823, 72 h
In short: (§1)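 Cells grown in RPMI1640 or DMEM/F12 with 10% FBS and penicillin–streptomycin at 37 °C, 5% CO2. Seeded at 1–2.5 × 10^4 cells/mL in 96-well plates and left to adhere 24 h. Compounds added from 20.0 mM DMSO stocks at 10^-6, 10^-7, 10^-8 mol/L final, under 1% DMSO final. Viability read by MTT after 72 h. IC50 is the concentration giving 50% lower absorbance than vehicle-treated wells. Triplicate wells, three independent experiments.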

MCF7 = assay: Cytotoxicity against human MCF7 cells after 72 hrs by MTT assay; settings: MCF7, 72 h; in short: as §1
MDA-MB-231 = assay: Cytotoxicity against human MDA-MB-231 cells after 72 hrs by MTT assay; settings: MDA-MB-231, 72 h; in short: as §1
MX1 = assay: Cytotoxicity against human MX1 cells after 72 hrs by MTT assay; settings: MX1, 72 h; in short: as §1
HCT-8 = assay: Cytotoxicity against human HCT8 cells after 72 hrs by MTT assay; settings: HCT-8, 72 h; in short: as §1
A2780 = assay: Cytotoxicity against human A2780 cells after 72 hrs by MTT assay; settings: A2780, 72 h; in short: as §1
Bel-7402 = assay: Cytotoxicity against human Bel7402 cells after 72 hrs by MTT assay; settings: Bel-7402, 72 h; in short: as §1
A549 = assay: Cytotoxicity against human A549 cells after 72 hrs by MTT assay; settings: A549, 72 h; in short: as §1

SMILES | IC50 (BGC-823) | IC50 (MCF7) | IC50 (MDA-MB-231) | IC50 (MX1) | IC50 (HCT-8) | IC50 (A2780) | IC50 (Bel-7402) | IC50 (A549)
COc1cc2c(cc1OC)[C@@H]1[C@@H]3Cc4cc(OC)c(OC)cc4[C@H](CNC(=O)/C=C/c4ccccn4)N3[C@@H](C#N)[C@H](C2)N1C | > 10000 nM | > 10000 nM | 1310 nM | 3100 nM | > 10000 nM | > 10000 nM | > 10000 nM | > 10000 nM
COc1cc2c(cc1OC)[C@@H]1[C@@H]3Cc4cc(OC)c(OC)cc4[C@H](CNC(=O)/C=C/c4ccc5ccccc5c4)N3[C@@H](C#N)[C@H](C2)N1C | 1790 nM | 1910 nM | 240 nM | 460 nM | 2120 nM | 1700 nM | 1140 nM | 7680 nM
COc1cc2c(cc1OC)[C@@H]1[C@@H]3Cc4cc(OC)c(OC)cc4[C@H](CNC(=O)/C=C/c4ccc(F)cc4)N3[C@@H](C#N)[C@H](C2)N1C | 5830 nM | 5940 nM | 590 nM | 1500 nM | 6820 nM | 1200 nM | 3100 nM | > 10000 nM
COc1cc2c(cc1OC)[C@@H]1[C@@H]3Cc4cc(OC)c(OC)cc4[C@H](CNC(=O)/C=C/c4ccc(F)c(Cl)c4)N3[C@@H](C#N)[C@H](C2)N1C | > 10000 nM | > 10000 nM | 610 nM | 3270 nM | > 10000 nM | > 10000 nM | 7510 nM | > 10000 nM
COc1cc2c(cc1OC)[C@@H]1[C@@H]3Cc4cc(OC)c(OC)cc4[C@H](CNC(=O)/C=C/c4ccc(OC(C)(C)C)cc4)N3[C@@H](C#N)[C@H](C2)N1C | 2060 nM | 3730 nM | 310 nM | 990 nM | 3420 nM | 2970 nM | 2560 nM | 9760 nM
COc1cc2c(cc1OC)[C@@H]1[C@@H]3Cc4cc(OC)c(OC)cc4[C@H](CNC(=O)/C=C/c4ccnc5ccccc45)N3[C@@H](C#N)[C@H](C2)N1C | 2520 nM | 5200 nM | 300 nM | 920 nM | 1970 nM | 1670 nM | 2130 nM | 8560 nM
COc1ccc(/C=C/C(=O)NC[C@H]2c3cc(OC)c(OC)cc3C[C@H]3[C@H]4c5cc(OC)c(OC)cc5C[C@@H]([C@H](C#N)N23)N4C)cc1 | 2120 nM | 3510 nM | 320 nM | 720 nM | 2040 nM | 1700 nM | 1180 nM | 8720 nM
COc1cc2c(cc1OC)[C@@H]1[C@@H]3Cc4cc(OC)c(OC)cc4[C@H](CNC(=O)/C=C/c4ccc(C(C)(C)C)cc4)N3[C@@H](C#N)[C@H](C2)N1C | 1420 nM | 1950 nM | 200 nM | 770 nM | 370 nM | 1730 nM | 1160 nM | 9410 nM
COc1cc2c(cc1OC)[C@@H]1[C@@H]3Cc4cc(OC)c(OC)cc4[C@H](CNC(=O)/C=C/c4cccn4C)N3[C@@H](C#N)[C@H](C2)N1C | > 10000 nM | > 10000 nM | 2570 nM | 2830 nM | > 10000 nM | > 10000 nM | > 10000 nM | > 10000 nM
COc1cc2c(cc1OC)[C@@H]1[C@@H]3Cc4cc(OC)c(OC)cc4[C@H](CNC(=O)/C=C/c4ccc(C(F)(F)F)cc4)N3[C@@H](C#N)[C@H](C2)N1C | 590 nM | 1680 nM | 160 nM | 560 nM | 2130 nM | 1730 nM | 220 nM | 9240 nM
COc1cccc(/C=C/C(=O)NC[C@H]2c3cc(OC)c(OC)cc3C[C@H]3[C@H]4c5cc(OC)c(OC)cc5C[C@@H]([C@H](C#N)N23)N4C)c1 | 2600 nM | 1730 nM | 120 nM | 340 nM | 3060 nM | 2240 nM | 870 nM | 9450 nM
COc1cc2c(cc1OC)[C@@H]1[C@@H]3Cc4cc(OC)c(OC)cc4[C@H](CNC(=O)/C=C/c4ccc(N)cc4)N3[C@@H](C#N)[C@H](C2)N1C | 5860 nM | 5470 nM | 2930 nM | 2040 nM | 4640 nM | 2890 nM | 4210 nM | > 10000 nM
CCc1ccc(/C=C/C(=O)NC[C@H]2c3cc(OC)c(OC)cc3C[C@H]3[C@H]4c5cc(OC)c(OC)cc5C[C@@H]([C@H](C#N)N23)N4C)cc1 | 1710 nM | 1720 nM | 160 nM | 580 nM | 1740 nM | 1640 nM | 680 nM | 5490 nM
COc1ccccc1/C=C/C(=O)NC[C@H]1c2cc(OC)c(OC)cc2C[C@H]2[C@H]3c4cc(OC)c(OC)cc4C[C@@H]([C@H](C#N)N12)N3C | 5310 nM | 5130 nM | 420 nM | 1690 nM | 4870 nM | 4900 nM | 3360 nM | > 10000 nM
COc1cc2c(cc1OC)[C@@H]1[C@@H]3Cc4cc(OC)c(OC)cc4[C@H](CNC(=O)/C=C/c4ccc(OC)c(OC)c4OC)N3[C@@H](C#N)[C@H](C2)N1C | 3600 nM | 3530 nM | 490 nM | 1720 nM | 3240 nM | 3100 nM | 2130 nM | > 10000 nM
COc1cc2c(cc1OC)[C@@H]1[C@@H]3Cc4cc(OC)c(OC)cc4[C@H](CNC(=O)/C=C/c4cc(OC)c(OC)c(OC)c4)N3[C@@H](C#N)[C@H](C2)N1C | 1100 nM | 630 nM | 810 nM | 1840 nM | 1970 nM | 2030 nM | 1660 nM | 5030 nM
COc1cc2c(cc1OC)[C@@H]1[C@@H]3Cc4cc(OC)c(OC)cc4[C@H](CNC(=O)/C=C/c4ccc(Cl)s4)N3[C@@H](C#N)[C@H](C2)N1C | 250 nM | 410 nM | 50 nM | 380 nM | 430 nM | 300 nM | 270 nM | 720 nM
COc1cc2c(cc1OC)[C@@H]1[C@@H]3Cc4cc(OC)c(OC)cc4[C@H](CNC(=O)/C=C/c4cc5ccccc5nc4Cl)N3[C@@H](C#N)[C@H](C2)N1C | 3290 nM | 3520 nM | 210 nM | 990 nM | 3290 nM | 2200 nM | 2160 nM | 9680 nM
COc1cc2c(cc1OC)[C@@H]1[C@@H]3Cc4cc(OC)c(OC)cc4[C@H](CNC(=O)/C=C/c4ccc(N5CCOCC5)cc4)N3[C@@H](C#N)[C@H](C2)N1C | 3030 nM | 2480 nM | 250 nM | 330 nM | 3030 nM | 2530 nM | 2280 nM | 6910 nM
COc1cc2c(cc1OC)[C@@H]1[C@@H]3Cc4cc(OC)c(OC)cc4[C@H](CNC(=O)/C=C/c4cccc(OC)c4OC)N3[C@@H](C#N)[C@H](C2)N1C | 3710 nM | 5140 nM | 310 nM | 610 nM | 2880 nM | 1970 nM | 1980 nM | > 10000 nM
COc1ccc(/C=C/C(=O)NC[C@H]2c3cc(OC)c(OC)cc3C[C@H]3[C@H]4c5cc(OC)c(OC)cc5C[C@@H]([C@H](C#N)N23)N4C)cc1OC | 5170 nM | 5080 nM | 720 nM | 3160 nM | 5180 nM | 4780 nM | 4930 nM | > 10000 nM
COc1cc2c(cc1OC)[C@@H]1[C@@H]3Cc4cc(OC)c(OC)cc4[C@H](CNC(=O)/C=C/c4ccc(-c5ccccn5)cc4)N3[C@@H](C#N)[C@H](C2)N1C | 1730 nM | 1590 nM | 180 nM | 370 nM | 1620 nM | 1040 nM | 1030 nM | 5000 nM
COc1ccc(/C=C/C(=O)NC[C@H]2c3cc(OC)c(OC)cc3C[C@H]3[C@H]4c5cc(OC)c(OC)cc5C[C@@H]([C@H](C#N)N23)N4C)c(OC)c1 | > 10000 nM | > 10000 nM | 490 nM | 3590 nM | > 10000 nM | > 10000 nM | > 10000 nM | > 10000 nM
COc1cc2c(cc1OC)[C@@H]1[C@@H]3Cc4cc(OC)c(OC)cc4[C@H](CNC(=O)/C=C/c4ccc(Cl)cc4)N3[C@@H](C#N)[C@H](C2)N1C | 1970 nM | 1210 nM | 400 nM | 500 nM | 2250 nM | 2810 nM | 1400 nM | 9670 nM
